Key:
Type in all cases: functional
[1] = tested on: Parastagonospora nodorum; assay: Antifungal activity against Phaeosphaeria nodorum assessed as inhibition of glume blotch disease on wheat cultivar Yuma plants at 100 ppm measured 24 hr post fungal inoculation relative to untreated control
How it was run: (§1)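 Whole-plant protectant test: pure compounds in acetone, serially diluted in acetone to 6.25, 25 or 100 ppm and applied to plants.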

[2] = tested on: Plasmopara viticola; assay: Antifungal activity against Plasmopara viticola assessed as inhibition of grape downy mildew disease on vines cultivar Carignane plants at 100 ppm measured 24 hr post fungal inoculation relative to untreated control; how it was run: as §1
[3] = tested on: Phytophthora infestans; assay: Antifungal activity against Phytophthora infestans assessed as inhibition of late tomato blight disease on tomato cultivar Rutgers plants at 100 ppm measured 24 hr post fungal inoculation relative to untreated control; how it was run: as §1
[4] = tested on: Puccinia graminis f. tritici; assay: Antifungal activity against Puccinia graminis f. tritici assessed as inhibition of wheat stem rust disease on wheat cultivar Yuma at 100 ppm measured 24 hr post fungal inoculation relative to untreated control; how it was run: as §1
[5] = tested on: Zymoseptoria tritici; assay: Antifungal activity against Zymoseptoria tritici assessed as inhibition of wheat leaf spot disease on wheat cultivar Yuma at 100 ppm measured 24 hr post fungal inoculation relative to untreated control; how it was run: as §1
[6] = tested on: Zymoseptoria tritici; assay: Antifungal activity against Zymoseptoria tritici assessed as inhibition of wheat leaf spot disease on wheat cultivar Yuma at 6.25 ppm measured 24 hr post fungal inoculation relative to untreated control; how it was run: as §1
[7] = tested on: Zymoseptoria tritici; assay: Antifungal activity against Zymoseptoria tritici assessed as inhibition of wheat leaf spot disease on wheat cultivar Yuma at 25 ppm measured 24 hr post fungal inoculation relative to untreated control; how it was run: as §1
[8] = tested on: Puccinia graminis f. tritici; assay: Antifungal activity against Puccinia graminis f. tritici assessed as inhibition of wheat stem rust disease on wheat cultivar Yuma at 25 ppm measured 24 hr post fungal inoculation relative to untreated control; how it was run: as §1
[9] = tested on: Phytophthora infestans; assay: Antifungal activity against Phytophthora infestans assessed as inhibition of late tomato blight disease on tomato cultivar Rutgers plants at 25 ppm measured 24 hr post fungal inoculation relative to untreated control; how it was run: as §1
[10] = tested on: Phytophthora infestans; assay: Antifungal activity against Phytophthora infestans assessed as inhibition of late tomato blight disease on tomato cultivar Rutgers plants at 6.25 ppm measured 24 hr post fungal inoculation relative to untreated control; how it was run: as §1
[11] = tested on: Plasmopara viticola; assay: Antifungal activity against Plasmopara viticola assessed as inhibition of grape downy mildew disease on vines cultivar Carignane plants at 6.25 ppm measured 24 hr post fungal inoculation relative to untreated control; how it was run: as §1
[12] = tested on: Plasmopara viticola; assay: Antifungal activity against Plasmopara viticola assessed as inhibition of grape downy mildew disease on vines cultivar Carignane plants at 25 ppm measured 24 hr post fungal inoculation relative to untreated control; how it was run: as §1
[13] = tested on: Parastagonospora nodorum; assay: Antifungal activity against Phaeosphaeria nodorum assessed as inhibition of glume blotch disease on wheat cultivar Yuma plants at 25 ppm measured 24 hr post fungal inoculation relative to untreated control; how it was run: as §1
[14] = tested on: Parastagonospora nodorum; assay: Antifungal activity against Phaeosphaeria nodorum assessed as inhibition of glume blotch disease on wheat cultivar Yuma plants at 6.25 ppm measured 24 hr post fungal inoculation relative to untreated control; how it was run: as §1
[15] = tested on: Puccinia graminis f. tritici; assay: Antifungal activity against Puccinia graminis f. tritici assessed as inhibition of wheat stem rust disease on wheat cultivar Yuma at 6.25 ppm measured 24 hr post fungal inoculation relative to untreated control; how it was run: as §1
[16] = tested on: Phytophthora infestans; assay: Antifungal activity against Phytophthora infestans assessed as inhibition of late tomato blight disease on tomato cultivar Rutgers plants at 25 ppm measured 96 hr post fungal inoculation relative to untreated control; how it was run: as §1
[17] = tested on: Plasmopara viticola; assay: Antifungal activity against Plasmopara viticola assessed as inhibition of grape downy mildew disease on vines cultivar Carignane plants at 25 ppm measured 96 hr post fungal inoculation relative to untreated control; how it was run: as §1
[18] = tested on: Plasmopara viticola; assay: Antifungal activity against Plasmopara viticola assessed as inhibition of grape downy mildew disease on vines cultivar Carignane plants at 6.25 ppm measured 96 hr post fungal inoculation relative to untreated control; how it was run: as §1
[19] = tested on: Puccinia graminis f. tritici; assay: Antifungal activity against Puccinia graminis f. tritici assessed as inhibition of wheat stem rust disease on wheat cultivar Yuma at 6.25 ppm measured 96 hr post fungal inoculation relative to untreated control; how it was run: as §1
[20] = tested on: Phytophthora infestans; assay: Antifungal activity against Phytophthora infestans assessed as inhibition of late tomato blight disease on tomato cultivar Rutgers plants at 6.25 ppm measured 96 hr post fungal inoculation relative to untreated control; how it was run: as §1
[21] = tested on: Plasmopara viticola; assay: Antifungal activity against Plasmopara viticola assessed as inhibition of grape downy mildew disease on vines cultivar Carignane plants at 100 ppm measured 96 hr post fungal inoculation relative to untreated control; how it was run: as §1
[22] = tested on: Phytophthora infestans; assay: Antifungal activity against Phytophthora infestans assessed as inhibition of late tomato blight disease on tomato cultivar Rutgers plants at 100 ppm measured 96 hr post fungal inoculation relative to untreated control; how it was run: as §1
[23] = tested on: Puccinia graminis f. tritici; assay: Antifungal activity against Puccinia graminis f. tritici assessed as inhibition of wheat stem rust disease on wheat cultivar Yuma at 25 ppm measured 96 hr post fungal inoculation relative to untreated control; how it was run: as §1
[24] = tested on: Puccinia graminis f. tritici; assay: Antifungal activity against Puccinia graminis f. tritici assessed as inhibition of wheat stem rust disease on wheat cultivar Yuma at 100 ppm measured 96 hr post fungal inoculation relative to untreated control; how it was run: as §1
[25] = tested on: Parastagonospora nodorum; assay: Antifungal activity against Phaeosphaeria nodorum assessed as inhibition of glume blotch disease on wheat cultivar Yuma plants at 100 ppm measured 96 hr post fungal inoculation relative to untreated control; how it was run: as §1
[26] = tested on: Parastagonospora nodorum; assay: Antifungal activity against Phaeosphaeria nodorum assessed as inhibition of glume blotch disease on wheat cultivar Yuma plants at 25 ppm measured 96 hr post fungal inoculation relative to untreated control; how it was run: as §1

Compound	inhibition at 100 ppm [1] [%]	inhibition at 100 ppm [2] [%]	inhibition at 100 ppm [3] [%]	inhibition at 100 ppm [4] [%]	inhibition at 100 ppm [5] [%]	inhibition at 6.25 ppm [6] [%]	inhibition at 25 ppm [7] [%]	inhibition at 25 ppm [8] [%]	inhibition at 25 ppm [9] [%]	inhibition at 6.25 ppm [10] [%]	inhibition at 6.25 ppm [11] [%]	inhibition at 25 ppm [12] [%]	inhibition at 25 ppm [13] [%]	inhibition at 6.25 ppm [14] [%]	inhibition at 6.25 ppm [15] [%]	also measured
C=C1[C@@H]2[C@@H](O)C=C3[C@@H](OC)O[C@@H](OC)[C@@H]3[C@@]2(C)[C@H](O)C[C@@H]1C	0	0	0	0	11	–	–	–	–	–	–	–	–	–	–	–
C=C1[C@@H]2[C@@H](O)C=C3[C@@H](OC)O[C@@H](OC)[C@@H]3[C@@]2(C)[C@H](OC(=O)CCc2ccccc2)C[C@@H]1C	0	0	0	9	90	0	17	9	0	0	0	0	0	0	42	–
C=C1[C@@H]2C(=O)C=C3[C@@H](OC)O[C@@H](OC)[C@@H]3[C@@]2(C)[C@H](OC(=O)/C=C/c2ccccc2)C[C@@H]1C	0	0	0	0	0	–	–	–	–	–	–	–	–	–	–	–
C=C1[C@@H]2[C@@H](OC)C=C3[C@@H](OC)O[C@@H](OC)[C@@H]3[C@@]2(C)[C@H](O)C[C@@H]1C	0	0	0	0	0	–	–	–	–	–	–	–	–	–	–	–
C=C1[C@@H](C)C[C@@H](O)[C@]2(C)[C@@H](C=O)C(C=O)=CC[C@@H]12	60	24	28	0	0	0	0	0	36	19	7	4	0	0	0	–
C=C1[C@@H](C)C[C@@H](OC(=O)/C=C/c2ccccc2)[C@]2(C)[C@@H]3C(=CC[C@@H]12)[C@@H](OC)O[C@H]3OC	20	74	99	71	0	0	0	4	78	47	7	61	0	0	4	inhibition at 25 ppm [16]: 6%; inhibition at 25 ppm [17]: 23%; inhibition at 6.25 ppm [18]: 0%; inhibition at 6.25 ppm [19]: 0%; inhibition at 6.25 ppm [20]: 0%; inhibition at 100 ppm [21]: 57%; inhibition at 100 ppm [22]: 14%; inhibition at 25 ppm [23]: 0%; inhibition at 100 ppm [24]: 19%
C=C1[C@@H](C)C[C@@H](OC(=O)/C=C/c2ccccc2)[C@]2(C)[C@@H](C=O)C(C=O)=CC[C@@H]12 [Paxidal]	17	51	69	0	7	–	0	0	57	–	–	23	0	–	–	inhibition at 25 ppm [16]: 18%; inhibition at 25 ppm [17]: 0%; inhibition at 100 ppm [25]: 18%; inhibition at 100 ppm [21]: 0%; inhibition at 100 ppm [22]: 9%; inhibition at 25 ppm [26]: 0%
C=C1[C@@H](C)C[C@@H](OC(=O)/C=C/c2ccccc2)[C@@]2(C)[C@H]1CC=C(CO)[C@@H]2CO	0	70	58	0	0	0	0	0	8	-6	4	22	0	0	0	–
C=C1[C@@H](C)C[C@@H](OC)[C@]2(C)[C@@H](C=O)C(C=O)=CC[C@@H]12	20	70	98	21	0	0	0	0	67	3	9	33	20	20	0	–
C=C1[C@@H]2[C@@H](O)C=C3[C@@H](OC)O[C@@H](OC)[C@@H]3[C@@]2(C)[C@H](OC(=O)/C=C/c2ccccc2)C[C@@H]1C	0	0	0	7	78	43	33	4	0	0	0	0	0	0	0	–
C=C1[C@@H]2[C@H](O)C=C(C=O)[C@H](C=O)[C@@]2(C)[C@H](OC(=O)/C=C/c2ccccc2)C[C@@H]1C	73	76	100	77	0	0	0	8	82	72	0	28	0	0	0	inhibition at 25 ppm [16]: 7%; inhibition at 25 ppm [17]: 0%; inhibition at 6.25 ppm [18]: 0%; inhibition at 6.25 ppm [19]: 0%; inhibition at 6.25 ppm [20]: 0%; inhibition at 100 ppm [21]: 86%; inhibition at 100 ppm [22]: 3%; inhibition at 25 ppm [23]: 4%; inhibition at 100 ppm [24]: 61%
C=C1[C@@H]2[C@@H](O)C=C(C=O)[C@H](C=O)[C@@]2(C)[C@H](OC(=O)/C=C/c2ccccc2)C[C@@H]1C	96	89	100	85	0	0	0	15	91	74	2	19	73	33	4	–

— ChEMBL document CHEMBL3046621, “Fungicidal sesquiterpene dialdehyde cinnamates from Pseudowintera axillaris” (2006)
